The values below come from ChEMBL document CHEMBL1152351, “Synthesis of a series of novel dihydroartemisinin derivatives containing a substituted chalcone with greater cytotoxic effects in leukemia cells” (Bioorg Med Chem Lett, 2009).

Structures are written as SMILES. The source made the active and inactive calls. The calls are words filed in the database; no cut-off is given here.

For the first assay, the system named is HL-60. Nature of the assay: Inhibition of human HL60 cell proliferation after 72 hrs by trypan blue exclusion assay. In kind it is functional.
Conditions: not given
The essentials: (§1)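 HL-60 cells treated 72 h, then counted with trypan blue exclusion. IG50 is the concentration giving 50% inhibition of proliferation. IC50 is the concentration giving 50% loss of viability.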
Compound `CCOc1ccc(/C=C/C(=O)c2ccc(OCCO[C@H]3O[C@@H]4O[C@]5(C)CC[C@H]6[C@H](C)CC[C@@H]([C@H]3C)[C@@]46OO5)cc2)cc1` yielded an IG50 of 0.121 µM.

For the compound `COc1ccc(/C=C/C(=O)c2ccc(OCC(=O)O[C@@H]3O[C@@H]4O[C@]5(C)CC[C@H]6[C@H](C)CC[C@@H]([C@H]3C)[C@@]46OO5)cc2)cc1`, the IG50 was found to be 0.174 µM.

`COc1ccc(/C=C/C(=O)c2ccc(OCCO[C@H]3O[C@@H]4O[C@]5(C)CC[C@H]6[C@H](C)CC[C@@H]([C@H]3C)[C@@]46OO5)cc2)cc1` registered an IG50 of 0.214 µM.

`C[C@H]1[C@@H](OCCOc2ccc(C(=O)/C=C/c3ccc(Cl)cc3)cc2)O[C@@H]2O[C@]3(C)CC[C@H]4[C@H](C)CC[C@@H]1[C@@]24OO3`: the IG50 is 0.106 µM.

`C[C@H]1[C@@H](O)O[C@@H]2O[C@@]3(C)CC[C@H]4[C@H](C)CC[C@@H]1[C@@]24OO3` [ARTENIMOL] had an IG50 of 0.73 µM.

`COc1cc(/C=C/C(=O)c2ccc(OCCO[C@H]3O[C@@H]4O[C@]5(C)CC[C@H]6[C@H](C)CC[C@@H]([C@H]3C)[C@@]46OO5)cc2)cc(OC)c1OC` came in with an IG50 of 0.07 µM.

On to `COc1ccccc1/C=C/C(=O)c1ccc(OCCO[C@H]2O[C@@H]3O[C@]4(C)CC[C@H]5[C@H](C)CC[C@@H]([C@H]2C)[C@@]35OO4)cc1`, for which the IG50 was found to be 0.165 µM.

The next assay has as its system HL-60. Put plainly: Cell cycle arrest in human HL60 cells assessed as accumulation at subG1 phase at 4 uM after 24 hrs using propidium iodide staining by flow cytometry. In kind it is functional, cell-based.
Conditions: not given
The essentials:
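HL-60 cells exposed 24 h; propidium iodide staining, flow cytometry; apoptotic cells scored as sub-G1 fraction. Three independent experiments, mean ± SD.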
Background: Flow cytometry measures light scatter and fluorescence of single cells or particles in a stream.
As for `C[C@H]1[C@@H](O)O[C@@H]2O[C@@]3(C)CC[C@H]4[C@H](C)CC[C@@H]1[C@@]24OO3` [ARTENIMOL], the result was Active.

For the next assay, the system named is P388. Put plainly: Growth inhibition of adriamycin-resistant mouse P388 cells after 72 hrs by trypan blue exclusion assay. The assay is classed as functional.
Conditions: not given
`C[C@H]1[C@@H](O)O[C@@H]2O[C@@]3(C)CC[C@H]4[C@H](C)CC[C@@H]1[C@@]24OO3` [ARTENIMOL] returned an Activity of 1.51 µM.

Consider `COc1cccc2c1C(=O)c1c(O)c3c(c(O)c1C2=O)C[C@@](O)(C(=O)CO)C[C@@H]3O[C@H]1C[C@H](N)[C@H](O)[C@H](C)O1` [DOXORUBICIN], for which the IG50 was 3.73 µM.

The subject of the next assay is HL-60. Nature of the assay: Cytotoxicity against human HL60 cells after 72 hrs by trypan blue exclusion assay. As to conditions: HL-60, 72 h. In kind it is functional, cell-based. The essentials:
as §1
What is called IC50 is the concentration that inhibits the measured activity by half. The low end stands for inhibition by little substance, the high end for a need for much substance. The compound `CCOc1ccc(/C=C/C(=O)c2ccc(OCCO[C@H]3O[C@@H]4O[C@]5(C)CC[C@H]6[C@H](C)CC[C@@H]([C@H]3C)[C@@]46OO5)cc2)cc1` showed an IC50 of 0.11 µM.

`COc1ccc(/C=C/C(=O)c2ccc(OCC(=O)O[C@@H]3O[C@@H]4O[C@]5(C)CC[C@H]6[C@H](C)CC[C@@H]([C@H]3C)[C@@]46OO5)cc2)cc1` had an IC50 of 0.394 µM.

`COc1ccc(/C=C/C(=O)c2ccc(OCCO[C@H]3O[C@@H]4O[C@]5(C)CC[C@H]6[C@H](C)CC[C@@H]([C@H]3C)[C@@]46OO5)cc2)cc1` registered an IC50 of 0.147 µM.

For the compound `C[C@H]1[C@@H](OCCOc2ccc(C(=O)/C=C/c3ccc(Cl)cc3)cc2)O[C@@H]2O[C@]3(C)CC[C@H]4[C@H](C)CC[C@@H]1[C@@]24OO3`, the midpoint of inhibition, the IC50, lay at 0.13 µM.

Turning to `C[C@H]1[C@@H](O)O[C@@H]2O[C@@]3(C)CC[C@H]4[C@H](C)CC[C@@H]1[C@@]24OO3` [ARTENIMOL], the IC50 was found to be 2.9 µM.

Turning to `COc1cc(/C=C/C(=O)c2ccc(OCCO[C@H]3O[C@@H]4O[C@]5(C)CC[C@H]6[C@H](C)CC[C@@H]([C@H]3C)[C@@]46OO5)cc2)cc(OC)c1OC`, 0.219 µM corresponded to half-maximal inhibition (IC50).

`COc1ccccc1/C=C/C(=O)c1ccc(OCCO[C@H]2O[C@@H]3O[C@]4(C)CC[C@H]5[C@H](C)CC[C@@H]([C@H]2C)[C@@]35OO4)cc1`: the IC50 was determined as 0.134 µM.

The test system of the next assay is HL-60. Put plainly: Induction of apoptosis in human HL60 cells assessed as DNA fragmentation at 4 uM after 24 hrs using ethidium bromide staining by DNA gel electrophoresis. In kind it is functional, cell-based.
Conditions: not given
The essentials: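 HL-60 cells treated 24 h; DNA fragmentation resolved by DNA gel electrophoresis and visualized after ethidium bromide staining.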
For `C[C@H]1[C@@H](O)O[C@@H]2O[C@@]3(C)CC[C@H]4[C@H](C)CC[C@@H]1[C@@]24OO3` [ARTENIMOL], the outcome was Active.

Another assay deals with HL-60. Nature of the assay: Growth inhibition of human HL60 cells at 1 uM after 72 hrs by trypan blue exclusion assay. In kind it is functional, cell-based.
Conditions: not given
Consider `O=C(/C=C/c1ccccc1)c1ccccc1`, for which the “growth inhibition (GI)” value was “inactive”.

In the case of `CCOc1ccc(/C=C/C(=O)c2ccc(OCCO[C@H]3O[C@@H]4O[C@]5(C)CC[C@H]6[C@H](C)CC[C@@H]([C@H]3C)[C@@]46OO5)cc2)cc1`, the “growth inhibition (GI)” value is “inactive”.

On to `COc1ccc(/C=C/C(=O)c2ccc(OCC(=O)O[C@@H]3O[C@@H]4O[C@]5(C)CC[C@H]6[C@H](C)CC[C@@H]([C@H]3C)[C@@]46OO5)cc2)cc1`, for which the “growth inhibition (GI)” value was “inactive”.

As to `COc1ccc(/C=C/C(=O)c2ccc(OCCO[C@H]3O[C@@H]4O[C@]5(C)CC[C@H]6[C@H](C)CC[C@@H]([C@H]3C)[C@@]46OO5)cc2)cc1`, the “growth inhibition (GI)” value was “inactive”.

For the compound `C[C@H]1[C@@H](OCCOc2ccc(C(=O)/C=C/c3ccc(Cl)cc3)cc2)O[C@@H]2O[C@]3(C)CC[C@H]4[C@H](C)CC[C@@H]1[C@@]24OO3`, the “growth inhibition (GI)” value was “inactive”.

Turning to `COc1cc(/C=C/C(=O)c2ccc(OCCO[C@H]3O[C@@H]4O[C@]5(C)CC[C@H]6[C@H](C)CC[C@@H]([C@H]3C)[C@@]46OO5)cc2)cc(OC)c1OC`, the “growth inhibition (GI)” value was “inactive”.

Turning to `COc1ccccc1/C=C/C(=O)c1ccc(OCCO[C@H]2O[C@@H]3O[C@]4(C)CC[C@H]5[C@H](C)CC[C@@H]([C@H]2C)[C@@]35OO4)cc1`, the “growth inhibition (GI)” value was “inactive”.

The next assay deals with HL-60. Nature of the assay: Induction of apoptosis in human HL60 cells assessed as occurrence of nuclear shrinkage, blebbing and apoptotic bodies at 2 uM after 24 hrs by acridine orange and ethidium bromide staining. In kind it is functional, cell-based.
Conditions: not given
A digest of the protocol: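 HL-60 cells treated 12 h and 24 h; stained with acridine orange and ethidium bromide, fluorescence microscopy; cells with nuclear shrinkage, blebbing or apoptotic bodies counted as apoptotic among 300 cells observed; percentage calculated. Three independent experiments, mean ± SD.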
As for `C[C@H]1[C@@H](O)O[C@@H]2O[C@@]3(C)CC[C@H]4[C@H](C)CC[C@@H]1[C@@]24OO3` [ARTENIMOL], the result was Active.

The test system of a further assay is P388. Nature of the assay: Growth inhibition of mouse P388 cells after 72 hrs by trypan blue exclusion assay. The assay is classed as functional.
Conditions: not given
`C[C@H]1[C@@H](O)O[C@@H]2O[C@@]3(C)CC[C@H]4[C@H](C)CC[C@@H]1[C@@]24OO3` [ARTENIMOL] gave an Activity of 2.3 µM.

In turn, `COc1cccc2c1C(=O)c1c(O)c3c(c(O)c1C2=O)C[C@@](O)(C(=O)CO)C[C@@H]3O[C@H]1C[C@H](N)[C@H](O)[C@H](C)O1` [DOXORUBICIN] yielded an IG50 of 0.019 µM.
